From ChEMBL document CHEMBL1144718, “Novel 3-aroylpyrazolo[5,1-c][1,2,4]benzotriazine 5-oxides 8-substituted, ligands at GABAA/benzodiazepine receptor complex: synthesis, pharmacological and molecular modeling studies” (Bioorg Med Chem, 2008)
Activity calls are given as the source filed them. The rule behind the calls is not given here.

Experiments:
[1] = Displacement of [3H]flumazenil from GABAA/BzR complex in bovine cerebral cortex membrane; assay type: cell membranes, Bos taurus
Outline: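 Bovine cerebral cortex membranes in 50 mM Tris-citrate pH 7.4 incubated with [3H]Ro15-1788 (1–2 nM) for 1 h at 4 °C to equilibrium; nonspecific binding with 10^-5 M diazepam; DMSO ≤1%. Ki from ≥6 concentrations (10^-9–10^-5 M) by curve fitting and Cheng–Prusoff; percent inhibition at 10 µM; five determinations, triplicate.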

[2] = system: Mus musculus; test: Increase in learning and memory performance in CD1 albino mouse at 30 mg/kg, po after 24 hrs by passive avoidance test; assay type: functional, organism-based; parameters: dose 30 mg/kg
Outline: (§1)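 Passive avoidance in male CD-1 mice treated po 30 min before training; retention tested 24 h later. Latency to enter the dark compartment measured, maximum 60 s (training) and 180 s (retention). Means ± SEM of 15–18 mice.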

[3] = system: Mus musculus; test: Anticonvulsant activity against pentylenetetrazole-induced seizure in CD1 Albino mouse assessed as shock latency at 10 mg/kg, po after 30 mins; assay type: functional
Outline: (§2)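 Male CD-1 mice (22–24 g), compound suspended in 1% CMC (sonicated) given po in 10 ml/kg; 30 min later PTZ 90 mg/kg sc (in saline). Latency (s) to shock and to convulsions recorded; clonic generalized convulsions counted over 30 min.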

[4] = system: Mus musculus; test: Effect on motor coordination in CD1 Albino mouse assessed as number of falls in 30 secs at 10 mg/kg, po after 30 mins by rotarod test relative to control; assay type: functional
Outline: (§3)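 Rota-rod at 16 rpm in male CD-1 mice after po dosing in 1% CMC; number of falls in 30 s counted at 15, 30, 45 and 60 min post-administration.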

[5] = system: Mus musculus; test: Effect on motor coordination in CD1 Albino mouse assessed as number of falls in 30 secs at 30 mg/kg, po after 30 mins by rotarod test relative to control; assay type: functional; outline: as §3
[6] = system: Mus musculus; test: Anxiolytic effect in CD1 albino mouse at 10 mg/kg, po after 30 mins by light-dark box test; assay type: functional, organism-based; parameters: dose 10 mg/kg
Outline: (§4)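 Male CD-1 mice (22–24 g); test agent po in 1% CMC, 30 min before a light/dark box session; time (s) spent in the illuminated compartment measured. Means ± SEM of 14–21 mice.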

[7] = system: Mus musculus; test: Effect on motor coordination in CD1 Albino mouse assessed as number of falls in 30 secs at 3 mg/kg, po after 30 mins by rotarod test; assay type: functional; outline: as §3
[8] = system: Mus musculus; test: Anticonvulsant activity against pentylenetetrazole-induced seizure in CD1 Albino mouse assessed as convulsant latency at 30 mg/kg, po after 30 mins; assay type: functional; outline: as §2
[9] = system: Mus musculus; test: Effect on ethanol-induced sleeping time in CD1 Albino mouse assessed as increase in duration of loss of righting reflex at 30 mg/kg, po after 30 mins; assay type: functional, organism-based; parameters: dose 30 mg/kg
Outline: (§5)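 Male CD-1 mice dosed po (1% CMC suspension); ethanol 4 g/kg ip given 30 min after the compound. Sleep time taken as duration of loss of righting reflex, end-point 150 min.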

[10] = system: Mus musculus; test: Effect on ethanol-induced sleeping time in CD1 Albino mouse assessed as increase in duration of loss of righting reflex at 10 mg/kg, po after 30 mins; assay type: functional, organism-based; parameters: dose 10 mg/kg; outline: as §5
[11] = system: Mus musculus; test: Anxiolytic effect in CD1 albino mouse at 30 mg/kg, po after 30 mins by light-dark box test; assay type: functional, organism-based; parameters: dose 30 mg/kg; outline: as §4
[12] = system: Mus musculus; test: Increase in learning and memory performance in CD1 albino mouse at 10 mg/kg, po after 24 hrs by passive avoidance test; assay type: functional, organism-based; parameters: dose 10 mg/kg; outline: as §1
[13] = system: Mus musculus; test: Anticonvulsant activity against pentylenetetrazole-induced seizure in CD1 Albino mouse assessed as shock latency at 3 mg/kg, po after 30 mins; assay type: functional; outline: as §2
[14] = system: Mus musculus; test: Effect on ethanol-induced sleeping time in CD1 Albino mouse assessed as increase in duration of loss of righting reflex at 3 mg/kg, po after 30 mins; assay type: functional, organism-based; parameters: dose 3 mg/kg; outline: as §5
[15] = system: Mus musculus; test: Sedative activity in CD1 albino mouse assessed as reduction of curiosity at 3 mg/kg, po after 30 mins by hole-board test; assay type: functional, organism-based; parameters: dose 3 mg/kg
Outline: (§6)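 Hole-board: male CD-1 mice given compound po (1% CMC) and placed individually on the board 30 min later, free to explore panel and holes for 5 min; spontaneous motility and exploration (panel and hole movements) scored.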

[16] = system: Mus musculus; test: Anticonvulsant activity against pentylenetetrazole-induced seizure in CD1 Albino mouse assessed as convulsant latency at 3 mg/kg, po after 30 mins; assay type: functional; outline: as §2
[17] = system: Mus musculus; test: Anticonvulsant activity against pentylenetetrazole-induced seizure in CD1 Albino mouse assessed as convulsant latency at 10 mg/kg, po after 30 mins; assay type: functional; outline: as §2
[18] = system: Mus musculus; test: Anticonvulsant activity against pentylenetetrazole-induced seizure in CD1 Albino mouse assessed as shock latency at 30 mg/kg, po after 30 mins; assay type: functional; outline: as §2
[19] = system: Mus musculus; test: Sedative activity in CD1 albino mouse assessed as reduction of curiosity at 30 mg/kg, po after 30 mins by hole-board test; assay type: functional, organism-based; parameters: dose 30 mg/kg; outline: as §6

SMILES: O=C(c1ccco1)c1cnn2c1n[n+]([O-])c1ccc(Cl)cc12
- Ki [1]: 0.072 µM

SMILES: Cn1cccc1C(=O)c1cnn2c1n[n+]([O-])c1ccc(Oc3ccccc3)cc12
- Ki [1]: 1.3 µM

SMILES: O=C(c1ccc[nH]1)c1cnn2c1n[n+]([O-])c1ccc(Oc3ccccc3)cc12
- Ki [1]: 0.276 µM

SMILES: COc1ccccc1C(=O)c1cnn2c1n[n+]([O-])c1ccc(Cl)cc12
- Ki [1]: 4.2 µM

SMILES: CCOc1ccc2c(c1)n1ncc(C(=O)c3ccc[nH]3)c1n[n+]2[O-]
- Ki [1]: 1.84 µM

SMILES: O=C(c1cccs1)c1cnn2c1nnc1ccc(Oc3ccccc3)cc12
- Ki [1]: 0.0147 µM

SMILES: O=C(c1ccc[nH]1)c1cnn2c1nnc1ccc(Cl)cc12
- Ki [1]: 1.94 µM

SMILES: CC(=O)c1cnn2c1n[n+]([O-])c1ccc(Oc3ccccc3)cc12
- Ki [1]: 0.053 µM

SMILES: O=C(c1ccco1)c1cnn2c1n[n+]([O-])c1ccc(Oc3ccccc3)cc12
- Ki [1]: 0.007 µM

SMILES: O=C(c1cccs1)c1cnn2c1n[n+]([O-])c1ccc(Oc3ccccc3)cc12
- Activity [2]: Active
- Activity [3]: 279.7 s
- Activity [4]: 1.6 count
- Activity [5]: 2 count
- Activity [6]: Active
- Activity [7]: 0.8 count
- Activity [8]: 766.6 s
- Activity [9]: Active
- Ki [1]: 0.0089 µM
- Activity [10]: Active
- Activity [11]: Active
- Activity [12]: Active
- Activity [13]: 224.5 s
- Activity [14]: Active
- Activity [15]: Active
- Activity [16]: 460.3 s
- Activity [17]: 542.6 s
- Activity [18]: 614.1 s
- Activity [19]: Active

SMILES: O=C(c1ccco1)c1cnn2c1n[n+]([O-])c1ccc(OCc3ccccc3)cc12
- Ki [1]: 0.0014 µM

SMILES: CCOc1ccc2c(c1)n1ncc(C(C)=O)c1n[n+]2[O-]
- Ki [1]: 0.902 µM

SMILES: O=C(c1cccs1)c1cnn2c1n[n+]([O-])c1ccc(Cl)cc12
- Ki [1]: 0.062 µM

SMILES: O=C(c1ccccc1)c1cnn2c1n[n+]([O-])c1ccc(Cl)cc12
- Ki [1]: 3.49 µM

SMILES: O=C(c1cccs1)c1cnn2c1n[n+]([O-])c1ccc(OCc3ccccc3)cc12
- Ki [1]: 0.0027 µM
